Experiment [1] deals with Phospholipase A2 group VI, Homo sapiens. Briefly: Inhibition of human calcium-independent group-6A iPLA2 using Triton-X-100/PAPC/arachidonyl-1-14C PAPC substrate mixed micelles at 0.091 mole_fraction by modified dole assay relative to control.
Experiment [2] deals with T1, Phospholipase A2 group V (Homo sapiens) (UniProt P39877).
T1 sequence (whole entry): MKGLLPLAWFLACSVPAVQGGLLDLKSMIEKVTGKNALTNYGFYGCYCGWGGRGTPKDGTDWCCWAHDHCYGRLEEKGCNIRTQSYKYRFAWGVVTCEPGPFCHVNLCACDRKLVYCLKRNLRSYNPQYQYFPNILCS
Briefly: Inhibition of human group-5 sPLA2 using Triton-X-100/PAPC/arachidonyl-1-14C PAPC substrate mixed micelles at 0.091 mole_fraction by modified dole assay relative to control.

For experiment [3], the target named is T2, Cytosolic phospholipase A2 (Homo sapiens) (UniProt P47712).
T2 sequence (whole entry): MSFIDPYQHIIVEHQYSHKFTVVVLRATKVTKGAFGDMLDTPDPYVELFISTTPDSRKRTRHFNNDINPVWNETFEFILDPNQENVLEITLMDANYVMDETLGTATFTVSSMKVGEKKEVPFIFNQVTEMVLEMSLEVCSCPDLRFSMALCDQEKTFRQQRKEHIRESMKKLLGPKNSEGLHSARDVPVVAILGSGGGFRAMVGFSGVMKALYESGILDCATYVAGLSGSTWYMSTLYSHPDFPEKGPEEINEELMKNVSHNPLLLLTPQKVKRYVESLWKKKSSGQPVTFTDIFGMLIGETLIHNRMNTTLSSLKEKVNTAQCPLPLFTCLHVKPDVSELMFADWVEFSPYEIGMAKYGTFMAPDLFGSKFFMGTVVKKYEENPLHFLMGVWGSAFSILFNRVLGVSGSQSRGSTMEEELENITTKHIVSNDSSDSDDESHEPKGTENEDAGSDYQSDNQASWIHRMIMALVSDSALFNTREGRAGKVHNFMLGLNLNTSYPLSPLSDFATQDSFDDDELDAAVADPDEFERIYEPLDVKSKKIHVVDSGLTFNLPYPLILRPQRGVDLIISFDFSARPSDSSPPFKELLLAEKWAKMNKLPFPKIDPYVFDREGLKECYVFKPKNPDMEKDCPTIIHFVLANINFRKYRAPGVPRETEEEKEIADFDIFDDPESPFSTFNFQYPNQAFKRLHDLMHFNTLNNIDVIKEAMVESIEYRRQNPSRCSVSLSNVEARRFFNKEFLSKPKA
As to the kind of experiment: Inhibition of human group-4 cPLA2 using Triton-X-100/PAPC/arachidonyl-1-14C PAPC/PIP2 substrate mixed micelles at 0.091 mole_fraction by modified dole assay relative to control. The essentials: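 Buffer was 100 mM HEPES pH 7.5 with 90 μM CaCl2, 2 mM DTT and 0.1 mg/ml BSA. Activity was read by modified Dole assay with inhibitor at 0.091 mole fraction, added from a 5 mM DMSO stock, and expressed as percent inhibition.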

Experiment [4] deals with T1, Phospholipase A2 group V (Homo sapiens). Briefly: Inhibition of human calcium-independent group-5 sPLA2 using Triton-X-100/PAPC/arachidonyl-1-14C PAPC substrate mixed micelles at 0.091 mole_fraction by modified dole assay relative to control. Conditions: in the assay text read “group-5 sPLA2” for “calcium-independent group-5 sPLA2”. The essentials: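 Human GV sPLA2 activity was measured by modified Dole assay. Inhibitor was added from a 5 mM DMSO stock to give 0.091 mole fraction in substrate, and percent inhibition was recorded.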

The species entered for experiment [5] is Homo sapiens. Briefly: Selectivity ratio of XI50 for human group-4 cPLA2 to XI50 for human calcium-independent group-6A iPLA2.
The test system of experiment [6] is Phospholipase A2 group VI, Homo sapiens. As to the kind of experiment: Inhibition of human calcium-independent group-6A iPLA2 using Triton-X-100/PAPC/arachidonyl-1-14C PAPC substrate mixed micelles by modified dole assay.
Experiment [7] has the same test system. As to the kind of experiment: Inhibition of human calcium-independent group-6A iPLA2 using substrate mixed micelles at 0.091 mole_fraction by modified dole assay relative to control.

In general, inhibition refers to the share of the control response that was lost under treatment. Regarding `CCCC[C@H](NC(=O)C(=O)CCCCc1ccc(OC)cc1)C(=O)NCCCCC(=O)OC(C)(C)C`, the inhibition in experiment [1] was 90.1%; in experiment [2], 56.3%; in experiment [3], 64.5%.

`CCCC[C@@H](COCC(=O)OC(C)(C)C)NC(=O)C(=O)CCCCc1ccc2ccccc2c1`: the inhibition in experiment [4] amounted to 63.9%; in experiment [1], 88.4%; in experiment [3], 85.5%.

Consider `CCCC[C@@H](COCC(=O)OC(C)(C)C)NC(=O)C(=O)CCCCc1ccccc1`, for which the values for the inhibition in experiment [1], in experiment [2] and in experiment [3] were 76%, 57.5% and 82.3%, respectively.

Turning to `CCCC[C@@H](COCC(=O)O)NC(=O)C(=O)CCCCc1ccc(OC)cc1`, the inhibition in experiment [1] was under 25%.

With `CCCC[C@H](NC(=O)C(=O)CCCCc1ccccc1)C(=O)NCC(=O)O`, the inhibition in experiment [1], in experiment [2] and in experiment [3] was under 25% each time.

As for `CCCC[C@H](NC(=O)C(=O)CCCCc1ccc(OC)cc1)C(=O)N[C@H](C)C(=O)OC(C)(C)C`, the inhibition in experiment [4] amounted to 49.9%; in experiment [1] it was 87.1%; in experiment [3] it was 73.4%.

For `CCCC[C@H](NC(=O)C(=O)CCCCc1ccc(OC)cc1)C(=O)NCC(=O)NCC(=O)OC(C)(C)C`, the inhibition in experiment [1] was 66.5%; in experiment [2], under 25%; in experiment [3], 27.1%.

Turning to `CCCC[C@H](NC(=O)C(=O)CCCCc1ccc(OC)cc1)C(N)=O`, the inhibition in experiment [4] was 31.1%; in experiment [1] it was 66.2%; in experiment [3] it was 29.3%.

Consider `CCCC[C@@H](COCC(=O)OCC)NC(=O)C(=O)CCCCc1ccc(OC)cc1`, for which the inhibition in experiment [1] is 75.2%.

With `CCCC[C@H](NC(=O)C(=O)CCCCc1ccc(OC)cc1)C(=O)N[C@@H](C)C(=O)OC(C)(C)C`, the inhibition in experiment [4] stood at 46.6%; in experiment [1], 87.5%; in experiment [3], 57.4%.

As for `CCCC[C@H](NC(=O)C(=O)CCCCc1ccc(OC)cc1)C(=O)NCCCC(=O)OC(C)(C)C`, the inhibition in experiment [4] is 44.8%; in experiment [1], over 95%; in experiment [3], 52.6%. Further, in experiment [5], the Selectivity ratio is 13. The XI50 (mole fraction) in experiment [6] was 0.007.

`CCCC[C@H](NC(=O)C(=O)CCCCc1ccc2ccccc2c1)C(=O)NCC(=O)O`: the inhibition in experiment [1] is under 25%; in experiment [2] it was under 25%; in experiment [3], 43.1%.

On to `CCCC[C@H](NC(=O)C(=O)CCCCc1ccccc1)C(=O)NCC(=O)OC(C)(C)C`, for which the inhibition in experiment [4] came out at 43.4%; in experiment [1] it was 91.1%; in experiment [3], 46.9%.

With `CC[C@H](C)[C@H](NC(=O)C(=O)CCCCc1ccc(OC)cc1)C(=O)NCC(=O)OC(C)(C)C`, the inhibition amounted to 48.2% in experiment [4], 81.8% in experiment [1] and 57.3% in experiment [3].

In the case of `CCCCC/C=C\C/C=C\C/C=C\C/C=C\CCCC(=O)C(F)(F)F`, the XI50 (mole fraction) in experiment [7] was determined as 0.028.

`COc1ccc(CCCCC(=O)C(=O)N[C@H](C(=O)NCC(=O)OC(C)(C)C)C(C)C)cc1`: the inhibition in experiment [4] was determined as 47.1%; in experiment [1] it was 85.7%; in experiment [3], 35.4%.

On to `CCCC[C@H](NC(=O)C(=O)CCCCc1ccc2ccccc2c1)C(=O)NCC(=O)OC(C)(C)C`, for which the results for the inhibition in experiment [4], in experiment [1] and in experiment [3] were 44.8%, 89.1% and 57.5%, respectively.

For `CCCC[C@@H](NC(=O)C(=O)CCCCc1ccc(OC)cc1)C(=O)NCC(=O)OC(C)(C)C`, the figures for the inhibition in experiment [4], in experiment [1] and in experiment [3] were 39.3%, over 95% and 68%, respectively. In addition, the XI50 (mole fraction) in experiment [6] is 0.04.

For the compound `CCCC[C@H](NC(=O)C(=O)CCCCc1ccc(OC)cc1)C(=O)NCCCC(=O)OCc1ccccc1`, the inhibition in experiment [4] was determined as 27.7%; in experiment [1] it was 78.3%; in experiment [3], 47.9%.

With `CCCC[C@H](NC(=O)C(=O)CCCCc1ccc(OC)cc1)C(=O)NCCC(=O)OC(C)(C)C`, the inhibition in experiment [1] is 83.1%; in experiment [2] it was 32.5%; in experiment [3], 37.8%.

Take `CCCC[C@H](NC(=O)C(=O)CCCCc1ccc(OC)cc1)C(=O)NCC(=O)OCc1ccccc1`: the figures for the inhibition in experiment [1], in experiment [2] and in experiment [3] were over 95%, under 25% and 52.3%, respectively. Moreover, in experiment [6], the XI50 (mole fraction) is 0.026.

In the case of `CCCC[C@@H](COCC(=O)OC(C)(C)C)NC(=O)C(=O)CCCCc1ccc(OC)cc1`, the inhibition in experiment [1] was determined as 93.6%.

In the case of `COc1ccc(CCCCC(=O)C(=O)N[C@@H](CC(C)C)C(=O)NCC(=O)OC(C)(C)C)cc1`, the inhibition was 40.8% in experiment [4], over 95% in experiment [1] and 51.6% in experiment [3]. In experiment [6], the XI50 (mole fraction) amounted to 0.024.

For the compound `CCCC[C@H](NC(=O)C(=O)CCCCc1ccc2ccccc2c1)C(=O)NCC(=O)OCC`, the inhibition in experiment [1] was 77.1%; in experiment [2], 54.4%; in experiment [3], 70.5%.

For the compound `CCCC[C@H](NC(=O)C(=O)CCCCc1ccc(OC)cc1)C(=O)OC(C)(C)C`, the inhibition in experiment [4] amounted to 60.6%; in experiment [1], 60%; in experiment [3], 85.7%.

With `CCCC[C@H](NC(=O)C(=O)CCCCc1ccc(OC)cc1)C(=O)NCC(=O)OC(C)(C)C`, the inhibition is over 95% in experiment [1], 45.3% in experiment [2] and 40.2% in experiment [3]. Besides, the XI50 (mole fraction) in experiment [6] came to 0.012.

On to `COc1ccc(CCCCC(=O)C(=O)N[C@@H](CC(C)C)C(=O)NCCCC(=O)OC(C)(C)C)cc1`, for which the inhibition in experiment [1] is 92.8%; in experiment [2] it was under 25%; in experiment [3], 58%.

The values above are taken from ChEMBL document CHEMBL3875208, “2-Oxoamides based on dipeptides as selective calcium-independent phospholipase A2 inhibitors” (Bioorg Med Chem, 2017).
